Source: PubChem BioAssay (several laboratories)
Hits are enriched below; roughly 2.8% of the tested compounds scored in any of these assays.
NPY-Y1 antag: NPY-Y1 receptor antagonists, primary screen, cell-based; 200,000 compounds, 1% hits; Neuropeptide Y receptor type 1 (Homo sapiens), P25929; inhibition, % at 3.6 µM; HEK293-CNG Y1 cells, membrane potential fluorescence; NPY at EC95, then isoproterenol; AID 1040, 2008;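 active means inhibition above the campaign mean inhibition of all tested compounds plus 3 SD, cut at about 20% in these data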;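 further: 0% = DMSO wells given NPY plus isoproterenol and 100% = isoproterenol alone without NPY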
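Material: HEK293 cells with Y1 receptor plus CNG channel; times: compound incubation 1 h at room temperature, readout 45 min post-stimulation; signal: fluorescence, membrane potential probe; read-out basis: fluorescence ratio normalized to % inhibition between controls; benchmarks: full-block control isoproterenol-only wells, zero-block control NPY plus isoproterenol wells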
Measles CPE: compounds protecting cells from measles virus cytopathic effect, primary screen, measles RdRp inhibitor project, single point, MLSMR library, absorbance. Measles virus-infected cells, CPE protection. protection (pct of control), % at 4 µM. 140,000 compounds, 1.5% hits. AID 841, 2007; in the data active means protection mostly above about 24%, no sharp cut-off; inactive means mostly below about 26%
NPY Y2 blocker: NPY-Y2 receptor antagonists, primary screen, cell-based; NPY-Y2 expressing cells, antagonist mode; inhibition, % at 2.7 µM; 140,000 compounds, 0.99% hits; AID 793, 2007;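 further: 0% = vehicle with agonist challenge and 100% = reference antagonist with challenge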
Target sequence (P49146 whole entry, looked up): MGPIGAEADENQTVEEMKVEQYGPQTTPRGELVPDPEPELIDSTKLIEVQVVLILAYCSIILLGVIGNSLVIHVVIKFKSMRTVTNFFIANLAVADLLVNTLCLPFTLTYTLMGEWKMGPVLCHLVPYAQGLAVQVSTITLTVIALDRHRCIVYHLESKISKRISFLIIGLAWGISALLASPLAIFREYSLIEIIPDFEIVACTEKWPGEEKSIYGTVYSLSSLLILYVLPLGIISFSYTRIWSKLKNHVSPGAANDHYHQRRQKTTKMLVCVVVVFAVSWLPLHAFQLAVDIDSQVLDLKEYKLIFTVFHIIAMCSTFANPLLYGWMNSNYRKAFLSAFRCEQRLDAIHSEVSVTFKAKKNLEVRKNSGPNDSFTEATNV
NPY-Y1 PAM-ag: NPY-Y1 receptor potentiators or agonists, primary screen, cell-based | NPY-Y1 expressing cells, potentiator/agonist activation | activation, % at 3.6 µM | AID 1304, 2008 | 220,000 compounds, 0.37% hits; in the data active means activation above about 33%, passing the limit was not always enough;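 further: cells stimulated with NPY at EC10 then isoproterenol at EC100; 0% = low agonist plus stimulus and 100% = saturating agonist plus stimulus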
NPY2 pot ag: NPY-Y2 potentiators or agonists, primary screen, cell-based. AID 1359, 2008. Neuropeptide Y receptor type 2 (Homo sapiens), P49146. 220,000 compounds, 0.45% hits. cells expressing NPY-Y2, potentiator/agonist read-out. activation, % at 3.6 µM; in the data active means activation above about 27%;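 further: cells stimulated with NPY near EC25 plus isoproterenol at EC100; 0% = vehicle plus submaximal agonist and 100% = vehicle plus saturating agonist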
Rad51 HR inh: human RAD51 strand exchange inhibitors, primary screen, biochemical, fluorescence | DNA repair protein RAD51 homolog 1 (Homo sapiens), Q06609 | hRad51 DNA strand exchange, fluorescence dequenching | inhibition, % at 10 µM | 200,000 compounds, 0.085% hits | AID 1385, 2008;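 active means inhibition above 40% at the single screening dose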;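 further: 0% = DMSO control wells and 100% = blanks with heterologous ssDNA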
Target sequence (Q06609 whole entry, looked up): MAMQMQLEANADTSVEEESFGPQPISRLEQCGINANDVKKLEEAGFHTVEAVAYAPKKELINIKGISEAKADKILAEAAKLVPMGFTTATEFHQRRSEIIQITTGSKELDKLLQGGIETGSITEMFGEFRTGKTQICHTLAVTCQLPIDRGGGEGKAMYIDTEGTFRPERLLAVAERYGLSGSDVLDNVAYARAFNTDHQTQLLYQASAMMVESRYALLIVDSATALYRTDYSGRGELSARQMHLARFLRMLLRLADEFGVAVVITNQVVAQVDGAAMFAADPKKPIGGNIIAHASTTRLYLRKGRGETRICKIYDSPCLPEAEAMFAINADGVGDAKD
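Material: human Rad51–ssDNA filaments; Probe or stimulus: labelled 47-mer dsDNA for strand exchange; Doses: single 10 µM dose; Incubation: 37 °C 15-min filament assembly, 30-min compound preincubation, 15-min exchange; Technique: FRET fluorescence dequenching, excitation 485 nm, emission 520 nm; Measure: Fluorescence-based percent inhibition, control- and blank-normalised; Benchmarks: plate control and blank wells.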
NPY1 antag conf: NPY-Y1 receptor antagonists, retest of hits, confirmation, HEK293-CNG cells, membrane potential fluorescence, triplicate. shares compounds with NPY-Y1 antag. cAMP; NPY challenge against isoproterenol-raised cAMP. inhibition, % at 3.6 µM. 1,200 compounds, 21% hits. AID 1254, 2008; in the data active means inhibition above about 20%;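 further: 0% = vehicle with agonist plus stimulus and 100% = stimulus alone without agonist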
NPY-Y2 antag ct: NPY-Y2 receptor antagonists, selectivity check, confirmation, counter-screen for NPY-Y1 antagonist project, HEK293-CNG cells, membrane potential fluorescence, triplicate; inhibition, % at 3.6 µM; AID 1255, 2008; shares compounds with NPY-Y1 antag; 1,200 compounds, 28% hits; antagonism; cells given NPY, then isoproterenol;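 further: 0% = DMSO with agonist challenge and 100% = reference antagonist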
* marks the source's active call; other numbers are inactive results. Unless noted, no stated cut-off is given here; in the data, active means inhibition above about 17%; inactive means the rest.

For CC(Cc1ccc(O)c(O)c1)C(C)Cc1ccc(O)c(O)c1 (centres undefined) the results were Rad51 HR inh 2.1.
Screening COc1cc2nc(CCc3ccccc3)oc(=O)c2cc1OC returned NPY-Y1 antag 4.1, NPY-Y1 PAM-ag -16.4, NPY2 pot ag -10.2 and Rad51 HR inh 9.5.
C/C(=N\Nc1nc(C)c(C)s1)c1ccc([N+](=O)[O-])cc1 was read as NPY-Y1 antag 37.7*, NPY-Y1 PAM-ag 25.8, NPY2 pot ag 20.3, Rad51 HR inh 25.5, NPY1 antag conf 41.9* and NPY-Y2 antag ct 53.6*.
For CC(=O)Nc1ccc(NC(=O)C(Sc2ccccc2)c2ccccc2)cc1 (centres undefined) the results were NPY-Y1 PAM-ag 16.3, NPY2 pot ag 8.2 and Rad51 HR inh 5.6.
For CCc1ccc2[nH]c(=O)c(CN(CCN(CC)CC)C(=S)NCc3ccco3)cc2c1 the results were NPY-Y1 antag 21.9*, NPY-Y1 PAM-ag -30.1, NPY2 pot ag -31.4, Rad51 HR inh -2.0, NPY1 antag conf 13.7 and NPY-Y2 antag ct 14.2.
O=c1c2ccccc2nc(SCc2ccccc2)n1Cc1ccco1 was read as NPY-Y1 antag -2.1, Measles CPE 14.2, NPY Y2 blocker 2.4, NPY-Y1 PAM-ag -6.6, NPY2 pot ag -8.0 and Rad51 HR inh 7.8.
Screening CCN(CC)CCn1c(SCC(=O)Nc2ccc(F)cc2)nc2c(sc3ccccc32)c1=O returned NPY-Y1 antag 34.6*, NPY-Y1 PAM-ag -55.2, NPY2 pot ag -24.7, Rad51 HR inh 10.8, NPY1 antag conf 14.9 and NPY-Y2 antag ct 28.8*.
O=C(NCCc1ccccn1)c1cc(-c2ccccc2Cl)nc2ccccc12 was read as NPY-Y1 antag -0.8, Measles CPE 19.8, NPY Y2 blocker 2.4, NPY-Y1 PAM-ag -11.3, NPY2 pot ag 12.6 and Rad51 HR inh 1.6.
N#C/C(=N\Nc1cccc(Cl)c1)C(=O)c1ccccc1 was read as NPY-Y1 antag 7.4, Measles CPE 13.0, NPY Y2 blocker 5.1, NPY-Y1 PAM-ag 38.4, NPY2 pot ag 25.1 and Rad51 HR inh 0.8.
Screening O=C(COC(=O)CCSc1ccc(Cl)cc1)NCc1ccccc1 returned NPY-Y1 antag 21.8*, Measles CPE 8.0, NPY Y2 blocker 14.6, NPY-Y1 PAM-ag -25.6, NPY2 pot ag -11.6, Rad51 HR inh -0.8, NPY1 antag conf 8.1 and NPY-Y2 antag ct 9.5.
For Nc1nnnn1/N=C/c1cccc(O)c1 the results were NPY-Y1 antag 2.4, Measles CPE 23.9, NPY Y2 blocker 3.4, NPY-Y1 PAM-ag -2.2 and NPY2 pot ag -7.3.
CCc1ccc2nc(NC(=O)CCCc3cccs3)sc2c1 was read as NPY-Y1 antag 23.5*, Measles CPE 5.0, NPY Y2 blocker 6.5, NPY-Y1 PAM-ag -39.1, NPY2 pot ag -21.2, NPY1 antag conf 11.1 and NPY-Y2 antag ct 8.1.
`COC(=O)/C(=N/Nc1ccccc1C)N1CCCc2ccccc21` gave NPY-Y1 antag 35.8*, Measles CPE 8.0, NPY Y2 blocker 6.2, NPY-Y1 PAM-ag -18.5, NPY2 pot ag -20.1, Rad51 HR inh -10.6, NPY1 antag conf 15.9 and NPY-Y2 antag ct 13.0.
For CCCCCNC(=O)c1ccc2c(=O)n(CCCN3CCCC3=O)c(=S)[nH]c2c1 the results were NPY-Y1 antag -3.1, NPY-Y1 PAM-ag -9.6, NPY2 pot ag 3.1 and Rad51 HR inh -11.8.
Screening CC(C)NS(=O)(=O)c1ccc(OCC(=O)N2CCCC2)cc1 returned NPY-Y1 antag 2.4, Measles CPE 2.5, NPY Y2 blocker 1.8, NPY-Y1 PAM-ag -1.6, NPY2 pot ag 3.0 and Rad51 HR inh -1.9.
For S=C(NCc1ccco1)N/N=C/c1ccc(Cl)cc1 the results were NPY-Y1 antag 3.5, Measles CPE 5.6, NPY Y2 blocker 6.1, NPY-Y1 PAM-ag -16.2, NPY2 pot ag -21.6 and Rad51 HR inh -1.0.
`CNc1ccc(/C=C(\CCC(=O)O)c2nc3ccccc3s2)cc1[N+](=O)[O-]` gave NPY-Y1 antag 25.5*, Measles CPE 11.3, NPY Y2 blocker 15.1, NPY-Y1 PAM-ag -78.9, NPY2 pot ag -23.6, NPY1 antag conf 38.8* and NPY-Y2 antag ct 51.8*.
Nc1nc(CN2CCN(c3ccccc3)CC2)nc(N2CCCc3ccccc32)n1 was read as NPY-Y1 antag 21.7*, Measles CPE 87.2*, NPY Y2 blocker 12.8, NPY-Y1 PAM-ag -38.0, NPY2 pot ag -17.3, Rad51 HR inh -6.1, NPY1 antag conf 8.2 and NPY-Y2 antag ct 8.5.
`CCCCCOCC1CC(C/C(C)=N/NC(N)=S)C(=O)O1` (centres undefined) gave NPY-Y1 antag 3.5, Measles CPE 7.5, NPY Y2 blocker 1.7, NPY-Y1 PAM-ag -9.3, NPY2 pot ag 11.2 and Rad51 HR inh 10.5.
For O=C(NCc1ccco1)C1CCN(S(=O)(=O)c2ccc(-n3cnnn3)cc2)CC1 the results were NPY-Y1 antag 21.1*, Measles CPE 8.6, NPY Y2 blocker 1.9, NPY-Y1 PAM-ag -5.8, NPY2 pot ag 5.2, Rad51 HR inh -1.6, NPY1 antag conf 0.0 and NPY-Y2 antag ct 2.8.
`COc1ccc(C)cc1N(C(=O)c1ccc(F)cc1)c1nc2ccccc2s1` gave NPY-Y1 antag 22.3*, Measles CPE 6.7, NPY Y2 blocker 10.8, NPY-Y1 PAM-ag -19.4, NPY2 pot ag -4.5, Rad51 HR inh 0.3, NPY1 antag conf 15.3 and NPY-Y2 antag ct 10.2.
CCOC(=O)c1sc(NC(=O)C(C)C)c(C#N)c1C was read as NPY-Y1 antag 0.5, NPY-Y1 PAM-ag 12.1, NPY2 pot ag 24.9 and Rad51 HR inh 27.3.
`CNC(=S)Nc1cc(C)ccc1OC(F)F` gave NPY-Y1 antag -1.2, NPY-Y1 PAM-ag 8.7 and NPY2 pot ag -10.5.
`CCCCCC1CC(CC/C(C)=N/NC(N)=O)C(=O)O1` (centres undefined) gave NPY-Y1 PAM-ag -1.9, NPY2 pot ag -19.9 and Rad51 HR inh 13.3.
